Our source for the outcome values is PubChem BioAssay.

Activity calls are given as the source filed them.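 How the source made its calls: active means duplicate-averaged activation above buffer control mean plus 5 SD of those controls; inactive means the rest.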

The assay in a line: nonspecific flux increase, KCNQ1-free cells – parental CHO cells, counter-screen for KCNQ1 potentiator project (AID 493006). The conditions noted are these: parental CHO-K1 cells, FluxOR thallium flux, at 10 µM. The essentials:
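Material: untransfected host CHO-K1 cells with FluxOR thallium dye. Timing: overnight 37 °C plating, 90 min RT dye, 20 min compound. Detection: kinetic FluxOR fluorescence, 10 s baseline, 110 s after stimulus. Read-out basis: max-minus-min fluorescence over baseline, percent of buffer-to-R-L3 span. Replicates: duplicate wells per compound, percent values averaged.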
In general terms: Counterscreens check selectivity or assay interference.
As to `CC(=O)Nc1ccc(/C=N/NC(=O)c2cccc(S(=O)(=O)N3CCOCC3)c2)cc1`, the outcome was inactive.
Then `Cc1ccc2cc(/C=N/NC(=O)CN3CCCCC3)c(Cl)nc2c1`, with “inactive”; and `COc1cc2c(cc1NC(=O)CSc1nnc(COc3ccc(Cl)cc3)n1C)oc1ccccc12`, with “inactive”.
Then `Cc1ccc(OCCn2c(=S)[nH]c3ccccc32)c(C(C)C)c1`, with “inactive”; and `CN(CC(=O)NCc1ccccc1Cl)CC(=O)Nc1cccc(F)c1`, with “inactive”.
Turning to `COc1cccc(NC(=S)N/N=C2/CCCCc3ccccc32)c1`, the result was inactive.
Then `Cc1ccsc1/C=N\NC(=O)c1n[nH]c2c1CCC2`, with “inactive”; and `CCn1c2ccccc2c2cc(CC(N)=O)ccc21`, with “inactive”; and `Cc1ccc(C2C(C#N)=C(N)OC3=C2C(=O)CC(C)(C)C3)s1` (centres undefined), with “inactive”.
Regarding `O=C(CNC(=S)NC(=O)c1ccc(Br)o1)c1ccccc1`, the result was inactive.
On to `Cc1cccc(C(=O)NC(=S)NNC(=O)COc2c(C)cccc2C)c1`, for which the outcome was inactive.
Then `CCCn1c(=O)c(C(=O)NNC(=O)c2ccc(Cl)cc2Cl)c(O)c2ccccc21`, with “inactive”; and `Cc1[nH]c(=S)c(C#N)c(C)c1Cc1ccc(Cl)cc1Cl`, with “inactive”; and `CCCCS(=O)(=O)/C=C\C=C/S(=O)(=O)CCCC`, with “inactive”.
Then `O=C(Nc1nnc(-c2ccccc2)o1)c1cc(Cl)sc1Cl`, with “inactive”; and `O=C(CNc1ccc(Br)cc1)NNC1=NCCC1`, with “inactive”; and `Cc1ccc(C)c(NC(=S)NNC(=O)c2csc3c2CCCC3)c1`, with “inactive”.
On to `Cc1ccc(NC(=O)Nc2ccc3c(c2)CCC3)cc1`, for which the outcome was inactive.
Then `Cc1nnnn1/C(=C\c1ccccc1)C(=O)OCC(=O)Nc1ccc(Cl)cc1F`, with “inactive”.
